Reference: paper PMC4171190 (Fitoterapia, 2014)
Read-outs that look alike come from different tables or passages of the source. Marks after values point to notes of the source that are not given here.

Experiments:
alpha7 nAChR = alpha7 nAChR (Rattus norvegicus, UniProt Q05941); experiment: [3H]-MLA displacement from rat hippocampal membranes; type: binding
[1] = system: LPS stimulated BV2 microglia; experiment: Inhibition of NO release from LPS stimulated BV2 microglia; type: cell-based, murine
How it was run: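 BV2 murine microglia (DMEM/F-12, 10% FBS, 37°C, 5% CO2) trypsinised, seeded 5×10^5 cells/well in 24-well plates, adhered overnight. Pretreated 1h serum-free with test compound (±10μM MLA or 1μM nicotine), then 10μg/ml LPS for 24h. Supernatant nitrite read immediately by Griess, A550, against NaNO2 standard. Expressed as % of LPS alone; sigmoidal fits, fixed vs variable slope compared by F-test.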

[2] = biological target: nicotinic binding sites on BV2 membranes; experiment: [3H]-epibatidine saturation binding on BV2 membranes; set-up: species or system murine; conditions: read-out: Kd, saturation binding; BV2 microglia membranes
[3] = system: LPS stimulated BV2 microglia; experiment: Inhibition of TNF-alpha release from LPS stimulated BV2 microglia; type: cell-based, murine; conditions: flavonoid alone; 10μg/ml LPS 24h
How it was run: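 Murine BV2 cells seeded at 5×10^5 cells/well in 24-well plates, adhered overnight, then given 1h serum-free pretreatment with test compound (±10μM MLA or 1μM nicotine) before 10μg/ml LPS for 24h. Supernatants frozen, then assayed by mouse TNF-alpha ELISA. Release expressed as % of LPS alone, normalised to resazurin viability when groups differed. Sigmoidal fits, fixed vs variable slope compared by F-test.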

[4] = IC50 [3H]-MLA displacement, rat hippocampal membranes, 2nM [3H]-MLA
[5] = pIC50 [3H]-MLA displacement, rat hippocampal membranes, 2nM [3H]-MLA

Chain of alpha7 nAChR (Q05941 23-502): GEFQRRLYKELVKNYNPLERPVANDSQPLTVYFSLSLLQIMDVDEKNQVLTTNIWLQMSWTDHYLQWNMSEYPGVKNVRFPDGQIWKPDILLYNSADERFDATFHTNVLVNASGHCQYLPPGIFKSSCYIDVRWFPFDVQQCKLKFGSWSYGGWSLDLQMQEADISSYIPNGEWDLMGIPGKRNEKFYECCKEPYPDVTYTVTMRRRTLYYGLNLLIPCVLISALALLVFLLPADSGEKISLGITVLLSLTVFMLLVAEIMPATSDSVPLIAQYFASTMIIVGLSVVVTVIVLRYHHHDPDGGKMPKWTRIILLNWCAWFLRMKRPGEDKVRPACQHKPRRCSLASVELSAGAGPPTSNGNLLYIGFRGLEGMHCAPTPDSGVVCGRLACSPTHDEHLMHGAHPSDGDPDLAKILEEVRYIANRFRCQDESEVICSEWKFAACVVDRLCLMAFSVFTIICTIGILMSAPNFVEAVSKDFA

O=c1c(O)c(-c2ccc(O)c(O)c2)oc2cc(O)cc(O)c12 [Quercetin]
IC50 (alpha7 nAChR; [4]): 11.4 µM
IC50 (alpha7 nAChR; [5]): 11.5 µM

COc1cc(-c2[o+]c3cc(O)cc(O)c3cc2O)cc(OC)c1O [Malvidin]
IC50 (alpha7 nAChR): 90 µM

CN1CCC[C@H]1c1cccnc1 [nicotine, (-)-nicotine]
effect alone on LPS induced release of inflammatory mediators ([1]; 1μM, alone): no effect alone
effect of mecamylamine on inhibition of NO release ([1]; 10μM mecamylamine): blocked
maximal inhibition of LPS elicited release of NO ([1]; 1h pretreatment, 10μg/ml LPS 24h): ~20%

COc1cc(-c2[o+]c3cc(O)cc(O)c3cc2O[C@@H]2O[C@H](CO)[C@@H](O)[C@H](O)[C@H]2O)cc(O)c1O [Petunidin-3-glucoside]
pIC50 [3H]-MLA displacement (alpha7 nAChR; rat hippocampal membranes, 2nM [3H]-MLA): 2.464 ± 0.95
IC50 (alpha7 nAChR; read-out: IC50 [3H]-MLA displacement, rat hippocampal membranes, 2nM [3H]-MLA): 3430 µM

Clc1ccc(C2CC3CCC2N3)cn1 (centres unmarked) [[^3H]-epibatidine]
Kd [2]: 0.0065 µM

O=c1cc(-c2ccccc2)oc2cc(O)c(O)c(O)c12 [Baicalein]
IC50 (alpha7 nAChR; [4]): 66.1 µM

O=c1c(-c2ccc(O)cc2)coc2cc(O[C@@H]3O[C@H](CO)[C@@H](O)[C@H](O)[C@H]3O)ccc12 [Daidzin]
IC50 (alpha7 nAChR; [4]): 120 µM

O=c1c(O)c(-c2ccc(O)c(O)c2)oc2cc(O)c(O)c(O)c12 [Quercetagetin]
IC50 (alpha7 nAChR): 14.3 µM

COc1cc(O)c2c(=O)c(O)c(-c3ccc(O)c(O)c3)oc2c1 [Rhamnetin]
IC50 (alpha7 nAChR; [5]): 1.11 µM
Hill slope, inhibition of TNF-alpha release [3]: -3.5 ± 4.1

O=c1c(O)c(-c2ccc(O[C@@H]3O[C@H](CO)[C@@H](O)[C@H](O)[C@H]3O)c(O)c2)oc2cc(O)cc(O)c12 [Spiraeoside]
IC50 (alpha7 nAChR; [4]): 8.35 µM

O=c1c(O[C@@H]2O[C@H](CO)[C@@H](O)[C@H](O)[C@H]2O)c(-c2ccc(O)cc2)oc2cc(O)cc(O)c12 [Astragalin]
IC50 (alpha7 nAChR; [4]): 496 µM

O=c1c(O[C@@H]2O[C@H](CO)[C@@H](O)[C@H](O)[C@H]2O)c(-c2ccc(O)c(O)c2)oc2cc(O)cc(O)c12 [Isoquercitrin]
IC50 (alpha7 nAChR; [5]): 21.5 µM

COc1ccc(-c2oc3cc(O)cc(O)c3c(=O)c2O)cc1O [Tamarixetin]
IC50 (alpha7 nAChR; [4]): 238 µM

COc1cc(-c2oc3cc(O)cc(O)c3c(=O)c2O)ccc1O [Isorhamnetin]
IC50 (alpha7 nAChR; [4]): 46.5 µM
IC50 (alpha7 nAChR; [5]): 46.6 µM

COc1cc(O)c2c(c1)O[C@H](c1ccc(O)cc1)CC2=O [Sakuranetin]
effect of added MLA on anti-inflammatory properties (NO and TNF-alpha release) ([1]; addition of MLA, LPS stimulated BV2): no effect
Hill slope, inhibition of NO release ([1]; flavonoid alone, 10μg/ml LPS 24h): -1.0 ^**
Hill slope, inhibition of TNF-alpha release [3]: -1.0 ^**
